# Test results as given in ChEMBL document CHEMBL1127688, “Guaiacoxypropanolamine derivatives of capsaicin: a new family of beta-adrenoceptor blockers with intrinsic cardiotonic properties” (J Med Chem, 1994).
# Key:
# Rattus norvegicus [1] = assay: Change in blood pressure was tested by inducing ia injection at a dose 0.1 mg/kg in rat; type: functional; conditions: route intra-arterial
# Rattus norvegicus [2] = assay: Minimum dose of iv injection that shows vagus reflex and a heart rate decrease of 50 beats/min in non-vagotomized rats; type: functional
# Summary of the method: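 Non-vagotomized rats given increasing iv doses. The value is the lowest dose (mg/kg) that elicits a vagus reflex with a heart-rate fall of 50 beats/min. Compounds were scored ineffective if no such response occurred below 3 mg/kg. n = 8.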
# Cavia porcellus [3] = organism: Cavia porcellus; assay: Positive chronotropic effect was evaluated on atrial muscles of the guinea pig; type: functional, Muscle tissue; conditions: for Kb: Cavia porcellus, Muscle tissue, read-out: pA2 (converted)
# Rattus norvegicus [4] = assay: Heart rate of the urethane-anesthetized normotensive Wistar rat was tested 60 min after inducing the compound on dose of 1.0 mg/kg; type: functional
# Summary of the method: (§1)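 Urethane-anesthetized normotensive Wistar rats given a single iv injection at 1.0 mg/kg. Blood pressure (mmHg) and heart rate (beats/min) recorded, and the change reported at 5, 10, 15, 30 and 60 min after dosing. Saline-injected controls. Mean ± SE, n = 8. Significance versus saline by analysis of variance.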
# Rattus norvegicus [5] = assay: Heart rate of the urethane-anesthetized normotensive Wistar rat was tested 30 min after inducing the compound on dose of 1.0 mg/kg; type: functional; summary of the method: as §1
# Cavia porcellus [6] = organism: Cavia porcellus; assay: Positive inotropic effect was evaluated on atrial muscles of the guinea pig; type: functional, Muscle tissue; conditions: for Kb: Cavia porcellus, Muscle tissue, read-out: pA2 (converted)
# Rattus norvegicus [7] = assay: Blood pressure of the urethane-anesthetized normotensive Wistar rat was tested 30 min after inducing the compound on dose of 1.0 mg/kg; type: functional; summary of the method: as §1
# Rattus norvegicus [8] = assay: Blood pressure of the urethane-anesthetized normotensive Wistar rat was tested 10 min after inducing the compound on dose of 1.0 mg/kg; type: functional; summary of the method: as §1
# Rattus norvegicus [9] = assay: Blood pressure of the urethane-anesthetized normotensive Wistar rat was tested 60 min after inducing the compound on dose of 1.0 mg/kg; type: functional; summary of the method: as §1
# Rattus norvegicus [10] = assay: Blood pressure of the urethane-anesthetized normotensive Wistar rat was tested 15 min after inducing the compound on dose of 1.0 mg/kg; type: functional; summary of the method: as §1
# Rattus norvegicus [11] = assay: Heart rate of the urethane-anesthetized normotensive Wistar rat was tested 5 min after inducing the compound on dose of 1.0 mg/kg; type: functional; summary of the method: as §1
# Rattus norvegicus [12] = assay: Blood pressure of the urethane-anesthetized normotensive Wistar rat was tested 5 min after inducing the compound on dose of 1.0 mg/kg; type: functional; summary of the method: as §1
# Rattus norvegicus [13] = assay: Heart rate of the urethane-anesthetized normotensive Wistar rat was tested 10 min after inducing the compound on dose of 1.0 mg/kg; type: functional; summary of the method: as §1
# Rattus norvegicus [14] = assay: Heart rate of the urethane-anesthetized normotensive Wistar rat was tested 15 min after inducing the compound on dose of 1.0 mg/kg; type: functional; summary of the method: as §1
SMILES,Kb (Cavia porcellus [3]) [nM],HR (Rattus norvegicus [4]) [beats min-1],HR (Rattus norvegicus [5]) [beats min-1],Kb (Cavia porcellus [6]) [nM],BP (Rattus norvegicus [7]) [mmHg],BP (Rattus norvegicus [8]) [mmHg],BP (Rattus norvegicus [9]) [mmHg],BP (Rattus norvegicus [10]) [mmHg],HR (Rattus norvegicus [11]) [beats min-1],BP (Rattus norvegicus [12]) [mmHg],HR (Rattus norvegicus [13]) [beats min-1],HR (Rattus norvegicus [14]) [beats min-1],also measured
CCCCCCCCC(=O)NCc1ccc(OCCO)c(OC)c1,,,,,,,,,,,,,BP (Rattus norvegicus [1]): -44.2 mmHg; Dose (Rattus norvegicus [2]): 0.3 mg/kg
CCCCCCCCC(=O)NCc1ccc(OCC(O)CNCCCCC)c(OC)c1 (stereo not drawn),64.6,-6.56,-5.78,28.2,3.67,-1.67,2.44,-0.88,-25.11,-4.67,-23.33,-10.22,
CCCCCCCCC(=O)NCc1ccc(OCC(O)CNC(C)CC)c(OC)c1 (stereo not drawn),120,-9.56,-25.11,22.4,-0.88,4.89,1.22,3.33,-38.56,4.11,-35.44,-32.33,
CCCCCCCCC(=O)NCc1ccc(OCC(O)CNCCCCCC)c(OC)c1 (stereo not drawn),933,-8,-12.67,66.1,-2.11,-2.89,1.89,-4.44,-35.56,-2.22,-24.11,-14.89,
CCCCCCCCC(=O)NCc1ccc(OCCN(CC)CC)c(OC)c1,,,,,,,,,,,,,BP (Rattus norvegicus [1]): -15 mmHg; Dose (Rattus norvegicus [2]): 0.5 mg/kg
CCCCCCCCC(=O)NCc1ccc(OCC(O)CNC)c(OC)c1 (stereo not drawn),295,4.78,14.56,74.1,1.89,-0.22,0.78,-0.56,-34.56,-1.11,-17.33,-12.22,
CCCCCCCCC(=O)NCc1ccc(OCC(O)CNCCCC)c(OC)c1 (stereo not drawn),58.9,-3.67,-15.33,53.7,0.11,-1.22,3.33,-1.22,-40,-0.22,-33.78,-26.22,
CCCCCCCCC(=O)NCc1ccc(OCC(O)CNC(C)C)c(OC)c1 (stereo not drawn),17,-20,-32.67,8.51,-6.67,-1.22,-1.33,-2.89,-50.22,-0.44,-40.78,-35.44,
CCCCCCCCC(=O)NCc1ccc(OCCN(C)C)c(OC)c1,,,,,,,,,,,,,BP (Rattus norvegicus [1]): -21.6 mmHg; Dose (Rattus norvegicus [2]): 0.5 mg/kg
CCCCCCCCC(=O)NCc1ccc(OCC(O)CNC(C)(C)C)c(OC)c1 (stereo not drawn),39.8,-18.5,-24.88,15.8,1.25,3.38,4.63,2.38,-45,3.13,-37.75,-29.5,
CCCCCCCCC(=O)NCc1ccc(OCC(O)CNC2CC2)c(OC)c1 (stereo not drawn),,-2.67,-11.89,,3.67,3.11,2.22,3.89,-47.67,-0.11,-38.89,-23.67,
CCCCCCCCC(=O)NCc1ccc(OCC(O)CNCC)c(OC)c1 (stereo not drawn),117,2.56,-21.11,53.7,-2.44,2.56,1.88,1.11,-38.33,7.44,-32.22,-28,
CCCCCCCCC(=O)NCc1ccc(OCC(O)CNC2CCCCC2)c(OC)c1 (stereo not drawn),,2.78,-1.78,,1.33,-4.22,0.67,-3.67,-32.33,-4.11,-28.44,-11.67,
CCCCCCCCC(=O)NCc1ccc(OCC(O)CNCC(C)C)c(OC)c1 (stereo not drawn),117,3.13,4.13,26.9,2,1.63,0.25,1.63,-39.88,-2.75,-35.25,-27.13,
CCCCCCCCC(=O)NCc1ccc(OCC(O)CNCCC)c(OC)c1 (stereo in doubt; 6),93.3,,,25.1,,,,,,,,,HR (Rattus norvegicus [4]; 1 mg/kg): -7.56 beats min-1; HR (Rattus norvegicus [5]; 1 mg/kg): -5 beats min-1; BP (Rattus norvegicus [7]; 1 mg/kg): -1.11 mmHg; BP (Rattus norvegicus [8]; 1 mg/kg): -2.67 mmHg; BP (Rattus norvegicus [9]; 1 mg/kg): 4.78 mmHg; BP (Rattus norvegicus [10]; 1 mg/kg): -1.89 mmHg; HR (Rattus norvegicus [11]; 1 mg/kg): -36.78 beats min-1; BP (Rattus norvegicus [12]; 1 mg/kg): -1.56 mmHg; HR (Rattus norvegicus [13]; 1 mg/kg): -28.22 beats min-1; HR (Rattus norvegicus [14]; 1 mg/kg): -19.89 beats min-1
CCCCCCCCC(=O)NCc1ccc(OCC(O)CNCCC)c(OC)c1 (stereo in doubt; 8),,,,,,,,,,,,,pA2 (Cavia porcellus [3]): 6.79; HR (Rattus norvegicus [4]; 1 mg/kg): -6.89 beats min-1; HR (Rattus norvegicus [5]; 1 mg/kg): -14.11 beats min-1; pA2 (Cavia porcellus [6]): 7.75; BP (Rattus norvegicus [7]; 1 mg/kg): -2.44 mmHg; BP (Rattus norvegicus [8]; 1 mg/kg): -2.56 mmHg; BP (Rattus norvegicus [9]; 1 mg/kg): -0.56 mmHg; BP (Rattus norvegicus [10]; 1 mg/kg): -3.11 mmHg; HR (Rattus norvegicus [11]; 1 mg/kg): -42.56 beats min-1; BP (Rattus norvegicus [12]; 1 mg/kg): -1.78 mmHg; HR (Rattus norvegicus [13]; 1 mg/kg): -35.33 beats min-1; HR (Rattus norvegicus [14]; 1 mg/kg): -32 beats min-1
CC(C)NCC(O)COc1cccc2ccccc12 (stereo not drawn) [PROPRANOLOL],,-52.14,-62.57,,-4.67,-6.33,2.17,-6.5,-57.28,-2.83,-63.85,-65.28,
